Experiments:
Type in all cases: cell-based
HepG2 [1] = assay: Cytotoxicity against human HepG2 cells assessed as inhibition of mitochondrial respiratory chain complex III activity after 15 days relative to control; details: hepg2, 360 h
HepG2 [2] = assay: Cytotoxicity against human HepG2 cells assessed as inhibition of mitochondrial respiratory chain complex IV activity at 250 uM after 15 days relative to control; details: hepg2, 360 h
HepG2 [3] = assay: Cytotoxicity against human HepG2 cells assessed as inhibition of mitochondrial respiratory chain complex II activity at 10 uM after 15 days relative to control; details: hepg2, 360 h
HepG2 [4] = assay: Cytotoxicity against human HepG2 cells assessed as reduction in viable cells upto 250 uM after 15 days by trypan blue dye exclusion assay relative to control; details: hepg2, 360 h
Outline: (§1)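 HepG2 cells seeded at 5 × 10⁵/ml in MEM with 10% FBS and 1 mM pyruvate. Exposed for 6, 9 and 15 days, with medium and drug renewed every 3 days. Viable cells counted by trypan blue exclusion on a hemocytometer and expressed as percent of 0.1% DMSO control; three independent experiments.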

HepG2 [5] = assay: Cytotoxicity against human HepG2 cells assessed as inhibition of mitochondrial respiratory chain complex II activity at 250 uM after 15 days relative to control; details: hepg2, 360 h
HepG2 [6] = assay: Cytotoxicity against human HepG2 cells assessed as inhibition of mitochondrial respiratory chain complex I activity at 250 uM after 15 days relative to control; details: hepg2, 360 h
HepG2 [7] = assay: Cytotoxicity against human HepG2 cells assessed as inhibition of mitochondrial respiratory chain complex IV activity after 15 days relative to control; details: hepg2, 360 h
HepG2 [8] = assay: Cytotoxicity against human HepG2 cells assessed as reduction in mitochondrial DNA content at 10 uM after 15 days by RT-PCR method relative to control; set-up: scale not given: the % may be the effect or the level left; details: hepg2, 360 h
Outline: (§2)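 Total DNA extracted from HepG2 cells after 15-day exposure. Cells reseeded every 5 days; compounds added from 1,000× DMSO stocks, final DMSO 0.1%. Cytochrome b and actin copies measured by TaqMan real-time PCR against plasmid standard curves, 45 cycles. mtDNA/nDNA ratio expressed as percent of DMSO control; three independent experiments.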

HepG2 [9] = assay: Cytotoxicity against human HepG2 cells assessed as inhibition of mitochondrial respiratory chain complex I activity at 10 uM after 15 days relative to control; details: hepg2, 360 h
HepG2 [10] = assay: Cytotoxicity against human HepG2 cells assessed as reduction in mitochondrial DNA content at 250 uM after 15 days by RT-PCR method relative to control; set-up: scale not given: the % may be the effect or the level left; details: hepg2, 360 h; outline: as §2
HepG2 [11] = assay: Cytotoxicity against human HepG2 cells assessed as inhibition of mitochondrial respiratory chain complex IV activity at 10 uM after 15 days relative to control; details: hepg2, 360 h
HepG2 [12] = assay: Cytotoxicity against human HepG2 cells assessed as inhibition of mitochondrial respiratory chain complex III activity at 50 uM after 15 days relative to control; details: hepg2, 360 h
HepG2 [13] = assay: Cytotoxicity against human HepG2 cells assessed as mitochondrial swelling at 250 uM after 15 days by electron microscopy relative to control; details: hepg2, 360 h
Outline: (§3)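 HepG2 cells exposed 15 days, then fixed in 2.5% glutaraldehyde 1 h, postfixed in 1% osmium tetroxide 1 h, dehydrated through graded ethanol and propylene oxide, Epon-embedded, sectioned, and stained with uranyl acetate and lead citrate. Examined by transmission EM; >10 fields per treatment at low or high magnification; three independent experiments. DMSO 0.1% vehicle control.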

HepG2 [14] = assay: Cytotoxicity against human HepG2 cells assessed as inhibition of mitochondrial respiratory chain complex III activity at 10 uM after 15 days relative to control; details: hepg2, 360 h
HepG2 [15] = assay: Cytotoxicity against human HepG2 cells assessed as inhibition of mitochondrial respiratory chain complex I activity after 15 days relative to control; details: hepg2, 360 h
HepG2 [16] = assay: Cytotoxicity against human HepG2 cells assessed as inhibition of mitochondrial respiratory chain complex I activity at 50 uM after 15 days relative to control; details: hepg2, 360 h
HepG2 [17] = assay: Cytotoxicity against human HepG2 cells assessed as reduction in mitochondrial DNA content at 50 uM after 15 days by RT-PCR method relative to control; set-up: scale not given: the % may be the effect or the level left; details: hepg2, 360 h; outline: as §2
HepG2 [18] = assay: Cytotoxicity against human HepG2 cells assessed as inhibition of mitochondrial respiratory chain complex II activity at 50 uM after 15 days relative to control; details: hepg2, 360 h
HepG2 [19] = assay: Cytotoxicity against human HepG2 cells assessed as inhibition of mitochondrial respiratory chain complex II activity after 15 days relative to control; details: hepg2, 360 h
HepG2 [20] = assay: Cytotoxicity against human HepG2 cells assessed as lipid droplet formation at 250 uM after 15 days by electron microscopy relative to control; details: hepg2, 360 h; outline: as §3
HepG2 [21] = assay: Cytotoxicity against human HepG2 cells assessed as inhibition of mitochondrial respiratory chain complex III activity at 250 uM after 15 days relative to control; details: hepg2, 360 h
HepG2 [22] = assay: Cytotoxicity against human HepG2 cells assessed as increase in extracellular lactate secretion at 10 to 250 uM after 15 days relative to control; details: hepg2, 360 h
Outline: (§4)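 Extracellular lactate in HepG2 culture medium measured with a lactic acid kit after 15 days of exposure. Medium and drug renewed every 3 days. Expressed as mg lactic acid per 10⁶ cells, then as percent of 0.1% DMSO vehicle control. n = 3.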

HepG2 [23] = assay: Cytotoxicity against human HepG2 cells assessed as inhibition of mitochondrial respiratory chain complex IV activity at 50 uM after 15 days relative to control; details: hepg2, 360 h
HepG2 [24] = assay: Cytotoxicity against human HepG2 cells assessed as reduction in viable cells at 10 uM after 15 days by trypan blue dye exclusion assay relative to control; details: hepg2, 360 h; outline: as §1
HepG2 [25] = assay: Cytotoxicity against human HepG2 cells assessed as disrupted mitochondrial cristae at 10 uM after 15 days by electron microscopy relative to control; details: hepg2, 360 h; outline: as §3
HepG2 [26] = assay: Cytotoxicity against human HepG2 cells assessed as increase in extracellular lactate secretion at 10 uM after 15 days relative to control; details: hepg2, 360 h; outline: as §4
HepG2 [27] = assay: Cytotoxicity against human HepG2 cells assessed as mitochondrial swelling at 10 uM after 15 days by electron microscopy relative to control; details: hepg2, 360 h; outline: as §3
HepG2 [28] = assay: Cytotoxicity against human HepG2 cells assessed as increase in extracellular lactate secretion at 50 uM after 15 days relative to control; details: hepg2, 360 h; outline: as §4
HepG2 [29] = assay: Cytotoxicity against human HepG2 cells assessed as reduction in viable cells at 50 uM after 15 days by trypan blue dye exclusion assay relative to control; details: hepg2, 360 h; outline: as §1
HepG2 [30] = assay: Cytotoxicity against human HepG2 cells assessed as slight increase in mitochondrial size at 50 uM after 15 days by electron microscopy relative to control; details: hepg2, 360 h; outline: as §3
HepG2 [31] = assay: Cytotoxicity against human HepG2 cells assessed as reduction in viable cells at 50 uM after 6 days by trypan blue dye exclusion assay relative to control; details: hepg2, 144 h; outline: as §1

## COc1nc(N)nc2c1ncn2[C@H]1CC[C@@H](CO)O1 [METACAVIR]
HepG2 [1]
  Activity: Dose-dependent effect
HepG2 [2]
  Activity: Toxic
HepG2 [3]
  Activity: Non-toxic
HepG2 [4]
  Activity: Non-toxic
HepG2 [5]
  Activity: Toxic
HepG2 [6]
  Activity: Toxic
HepG2 [7]
  Activity: Dose-dependent effect
HepG2 [8]
  Activity: Non-toxic
HepG2 [9]
  Activity: Non-toxic
HepG2 [10]
  Activity: 60%
HepG2 [11]
  Activity: Non-toxic
HepG2 [12]
  Activity: Toxic
HepG2 [13]
  Activity: Toxic
HepG2 [14]
  Activity: Non-toxic
HepG2 [15]
  Activity: Dose-dependent effect
HepG2 [16]
  Activity: Toxic
HepG2 [17]
  Activity: 80%
HepG2 [18]
  Activity: Non-toxic
HepG2 [19]
  Activity: Dose-dependent effect
HepG2 [20]
  Activity: Toxic
HepG2 [21]
  Activity: Toxic
HepG2 [22]
  Activity: Non-toxic
HepG2 [23]
  Activity: Toxic

## Nc1ccn([C@H]2CC[C@@H](CO)O2)c(=O)n1 [ZALCITABINE]
HepG2 [3]
  Activity: Toxic
HepG2 [8]
  Activity: 3%
HepG2 [9]
  Activity: Toxic
HepG2 [24]
  Activity: < 30%
HepG2 [11]
  Activity: Toxic
HepG2 [14]
  Activity: Toxic
HepG2 [25]
  Activity: Toxic
HepG2 [26]
  Activity: 170%
HepG2 [27]
  Activity: Toxic

## Cc1cn([C@H]2C[C@H](N=[N+]=[N-])[C@@H](CO)O2)c(=O)[nH]c1=O [ZIDOVUDINE]
HepG2 [28]
  Activity: 300%
HepG2 [29]
  Activity: 60%
HepG2 [30]
  Activity: Toxic
HepG2 [31]
  Activity: Toxic
HepG2 [12]
  Activity: Toxic
HepG2 [16]
  Activity: Toxic
HepG2 [17]
  Activity: Non-toxic
HepG2 [18]
  Activity: Toxic
HepG2 [23]
  Activity: Toxic

Reference: ChEMBL document CHEMBL1687798, “In vitro mitochondrial toxicity of metacavir, a new nucleoside reverse transcriptase inhibitor for treatment of hepatitis B virus” (Antimicrob Agents Chemother, 2010)
